The nature of test [1]: (§1) Inhibition of chymotrypsin-like activity of rabbit 20S proteasome. Set-up: species or system Oryctolagus cuniculus. In outline:
(§2)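 Rabbit 20S proteasome was run at 37 °C, pH 7.5, for 45 min, with and without compound (0.1–200 µM). Fluorogenic substrates were Suc-LLVY-AMC for chymotrypsin-like activity and Z-LLE-βNA for post-acid activity. Buffer was 20 mM Tris, 1 mM DTT, 10% glycerol and 0.02% (w/v) SDS. IC50 or % inhibition at 100 µM is the mean of three experiments.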

Test [2] is described as follows: (§3) Inhibition of post-acid activity of rabbit 20S proteasome. The arrangement: species or system Oryctolagus cuniculus. Summed up: as §2
The species named for test [3] is Oryctolagus cuniculus. As to the kind of experiment: (§4) Inhibition of trypsin-like activity of rabbit 20S proteasome. In outline:
(§5)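 Trypsin-like activity of rabbit 20S proteasome was followed by Boc-LRR-AMC hydrolysis over 45 min at 37 °C, with and without compound (0.1–200 µM). Buffer was pH 7.5 20 mM Tris, 1 mM DTT and 10% glycerol, with no SDS. Values are IC50 or % inhibition at 100 µM, as means of three experiments.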

Test [4] is filed under the species Oryctolagus cuniculus. The test is described as §3. Summed up:
as §2

The target in test [5] is Cathepsin B (Homo sapiens) (UniProt P07858). As to the kind of experiment: Inhibition of CTSB. Summed up:
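Cathepsin B was assayed at 37 °C using Z-RR-AMC substrate in 352 mM KH2PO4 (pH 6), 48 mM NaHPO4, 1 mM EDTA and 1 mM DTT.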

Test [6] deals with T1, Calpain-1 catalytic subunit (Homo sapiens) (UniProt P07384).
T1 sequence (whole entry): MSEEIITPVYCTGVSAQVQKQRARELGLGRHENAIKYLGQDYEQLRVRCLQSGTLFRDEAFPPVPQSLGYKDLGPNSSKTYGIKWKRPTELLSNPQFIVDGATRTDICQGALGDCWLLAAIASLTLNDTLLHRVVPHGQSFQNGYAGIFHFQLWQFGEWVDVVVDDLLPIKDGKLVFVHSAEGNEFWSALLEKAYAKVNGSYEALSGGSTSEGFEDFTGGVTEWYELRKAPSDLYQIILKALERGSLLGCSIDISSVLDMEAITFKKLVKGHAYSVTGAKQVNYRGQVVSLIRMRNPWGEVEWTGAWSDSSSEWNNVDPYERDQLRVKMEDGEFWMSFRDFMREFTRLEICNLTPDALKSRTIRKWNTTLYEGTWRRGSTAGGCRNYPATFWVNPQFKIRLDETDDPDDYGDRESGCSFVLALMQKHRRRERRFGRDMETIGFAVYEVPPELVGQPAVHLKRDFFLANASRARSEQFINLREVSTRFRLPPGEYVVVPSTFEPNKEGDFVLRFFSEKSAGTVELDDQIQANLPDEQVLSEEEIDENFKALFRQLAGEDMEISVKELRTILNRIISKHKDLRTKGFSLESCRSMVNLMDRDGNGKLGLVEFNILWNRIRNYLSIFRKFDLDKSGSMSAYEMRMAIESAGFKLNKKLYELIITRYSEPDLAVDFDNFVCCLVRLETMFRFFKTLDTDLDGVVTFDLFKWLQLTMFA
As to the kind of experiment: Inhibition of calpain 1. In outline:
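Purified calpain I was assayed at 37 °C with Suc-LLVY-AMC substrate in 50 mM Tris–HCl (pH 7.2), 10 mM DTT and 2 mM CaCl2.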

The nature of test [7]: as §4. The arrangement: species or system Oryctolagus cuniculus. In outline: as §5
The species named for test [8] is Oryctolagus cuniculus. As to the kind of experiment: Inhibition of trypsin-like activity of rabbit 20S proteasome at 100 uM. In outline: as §5
The species entered for test [9] is Oryctolagus cuniculus. The test is described as §1. Summed up:
as §2

A further test has as its system HeLa. As to the kind of experiment: Inhibition of chymotrypsin-like activity of 20S proteasome in human HeLa cells at 50 uM after 1.5 hrs by chemiluminescent assay.

SMILES strings stand for the structures. Active and inactive are the calls of the source. The calls are words filed in the database; no cut-off is given here.

One may read the IC50 as the concentration needed to halve the response being measured. A word on the inhibition: it is the relative decrease from the control value, in per cent.

Consider `COC(=O)[C@H](Cc1ccccc1)NC(=O)CC(NNC(=O)[C@H](Cc1ccc(OC)c(OC)c1)NC(=O)Cc1cccc(Oc2ccccc2)c1)C(F)(F)F` (mixture of isomers), for which the IC50 in test [1] came to 85 µM; in test [2], 72 µM.
`COC(=O)[C@H](Cc1ccccc1)NC(=O)CC(NNC(=O)Cc1cccc(Oc2ccccc2)c1)C(F)(F)F` (mixture of isomers): the result in the test filed under Oryctolagus cuniculus [3] and in the test listed under Oryctolagus cuniculus [4] was inactive.
With `COC(=O)[C@H](Cc1ccccc1)NC(=O)CC(NNC(=O)[C@@H](N)CCCCNC(=O)OCc1ccccc1)C(F)(F)F` (mixture of isomers), the outcome (in test [5]; in test [6]; in the test filed under Oryctolagus cuniculus [4]) was inactive. For the same molecule, the IC50 in test [7] came out at 4.4 µM; in test [1], 5.9 µM.
Regarding `COC(=O)[C@H](Cc1ccccc1)NC(=O)CC(NNC(=O)[C@H](CCCCN)NC(=O)OC(C)(C)C)C(F)(F)F` (mixture of isomers), in the test filed under Oryctolagus cuniculus [8], the inhibition was 30%. For the same molecule, the outcome in test [5] and in [6] was inactive. Besides, the IC50 in [1] came to 32 µM; in test [2] it was 6 µM.
As to `COC(=O)[C@H](Cc1ccccc1)NC(=O)CC(NNC(=O)[C@H](CCCCNC(=O)OCc1ccccc1)NC(=O)Cc1cccc(Oc2ccccc2)c1)C(F)(F)F` (mixture of isomers), the outcome in the test filed under Oryctolagus cuniculus [3] and in the test listed under Oryctolagus cuniculus [9] was inactive. The IC50 in [2] is 200 µM.
Consider `COC(=O)[C@H](Cc1ccccc1)NC(=O)CC(NNC(=O)[C@H](CCCCN)NC(=O)Cc1cccc(Oc2ccccc2)c1)C(F)(F)F` (mixture of isomers), for which the outcome in test [5] and in test [6] was inactive. Moreover, the IC50 worked out at 8.4 µM in test [7], 1.6 µM in test [1] and 2.7 µM in [2]. Also, in the test on HeLa, the inhibition was determined as 20%.
In the case of `COC(=O)[C@H](Cc1ccccc1)NC(=O)CC(NNC(=O)[C@H](CCCCNC(=O)OCc1ccccc1)NC(=O)OC(C)(C)C)C(F)(F)F` (mixture of isomers), the outcome in the test filed under Oryctolagus cuniculus [9] and in the test filed under Oryctolagus cuniculus [4] was inactive.

The values above are taken from ChEMBL document CHEMBL1139309, “Novel fluorinated pseudopeptides as proteasome inhibitors” (Bioorg Med Chem Lett, 2009).
